Assay results from different studies.
Each line is one published result; the experiments were not run side by side. Converted amounts (≈) assume the structure as drawn.

SMILES	organism	test	test system	setting	endpoint	result
C=CC(=O)ON=C1C=CC(=C(C#N)c2ccccc2)C=C1	Nakaseomyces glabratus	microbial killing, broth dilution	ATCC15126	48 h	MFC	16 µg/mL (≈ 57.9 µM)
O=C(Nc1ccc2ccccc2c1)c1ccc(COC(Cn2ccnc2)c2ccc(Cl)cc2Cl)cc1 (stereo not drawn)	Nakaseomyces glabratus	microbial growth, broth dilution			MIC80	64 µg/mL (≈ 124 µM)
CC(=O)ON=C1C=CC(=C(C#N)c2ccccc2)C=C1	Nakaseomyces glabratus	microbial killing, broth dilution	ATCC15126	48 h	MFC	16 µg/mL (≈ 60.5 µM)
C/C(=N/NC(=O)c1cn(-c2ccccc2)nc1-c1ccc(C)cc1)c1c(O)cc(C)oc1=O	Bacillus subtilis	microbial growth			MIC	50 µg/mL (≈ 113 µM)
CC(=O)N1CCN(c2ccc(OCC3COC(Cn4ccnc4)(c4ccc(Cl)cc4Cl)O3)cc2)CC1 (stereo not drawn)	Nakaseomyces glabratus	microbial growth, broth dilution	ATCC15126	48 h	MIC	8 µg/mL (≈ 15.1 µM)
O=C(Nc1ccc(F)cc1F)c1ccc(COC(Cn2ccnc2)c2ccc(Cl)cc2Cl)cc1 (stereo not drawn)	Nakaseomyces glabratus	microbial growth, broth dilution			MIC80	0.03 µg/mL (≈ 0.0597 µM)
C[C@@H]1[C@H](O)[C@@H](C)/C=C/C=C/C=C/C=C/C=C/C=C/C=C/[C@H](O[C@@H]2O[C@H](C)[C@@H](O)[C@H](N)[C@@H]2O)C[C@@H]2O[C@](O)(C[C@@H](O)C[C@@H](O)[C@H](O)CC[C@@H](O)C[C@@H](O)CC(=O)O[C@H]1C)C[C@H](O)[C@H]2C(=O)O	Cryptococcus neoformans	microbial growth, broth dilution	H99	48 h	MIC	0.5 µg/mL (≈ 0.541 µM)
C/C(=N/NC(=O)c1cn(-c2ccccc2)nc1-c1ccc(F)cc1)c1c(O)cc(C)oc1=O	Bacillus subtilis	microbial growth			MIC	70 µg/mL (≈ 157 µM)
C#CCOC(=O)ON=C1C=CC(=C(C#N)c2ccccc2)C=C1	Nakaseomyces glabratus	microbial growth, broth dilution	ATCC15126	48 h	MIC	16 µg/mL (≈ 52.6 µM)
Cc1ccc(NC(=O)c2ccc(COC(Cn3ccnc3)c3ccc(Cl)cc3Cl)cc2)cc1 (stereo not drawn)	Nakaseomyces glabratus	microbial growth, broth dilution			MIC80	0.06 µg/mL (≈ 0.125 µM)
CC1(C)S[C@@H]2[C@H](NC(=O)[C@H](N)c3ccccc3)C(=O)N2[C@H]1C(=O)O	Bacillus subtilis	microbial growth			MIC	2 µg/mL (≈ 5.72 µM)
O=C(Nc1cccc(Br)c1)c1ccc(COC(Cn2ccnc2)c2ccc(Cl)cc2Cl)cc1 (stereo not drawn)	Nakaseomyces glabratus	microbial growth, broth dilution			MIC80	0.125 µg/mL (≈ 0.229 µM)
O=C(O)c1cn(C2CC2)c2cc(N3CCNCC3)c(F)cc2c1=O	Bacillus subtilis	microbial growth, well diffusion	ATCC6051	100 µg/mL	inhibition zone	30 mm
O=C(Nc1ccc(Cl)cc1)c1ccc(COC(Cn2ccnc2)c2ccc(Cl)cc2Cl)cc1 (stereo not drawn)	Nakaseomyces glabratus	microbial growth, broth dilution			MIC80	0.125 µg/mL (≈ 0.25 µM)
C#CCON=C1C=CC(=C(C#N)c2ccccc2)C=C1	Nakaseomyces glabratus	microbial growth, broth dilution	ATCC15126	48 h	MIC	16 µg/mL (≈ 61.5 µM)
